Laboratory results from the RNAGym collection of RNA variant scans (doi:10.1126/science.aae0568).
Fewer inactive variants are shown than the library holds.

B1: tRNA (parent)
chain: GUUCCGUUGGCGUAAUGGUAACGCGUCUCCCUCCUAAGGAGAAGACUGCGGGUUCGAGUCCCGUACGGAACG

Variants of: B1
Assay: yeast fitness relative to wild type (ratio to wild type); higher = fitter; tRNA-Arg(CCU), competitive growth, 37 C, YPD
Method in brief: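 For this measurement, the tRNA-Arg(CCU) gene was varied by chemical synthesis at a 3% per-site mutation rate across 69 sites, and each variant was placed at the native genomic locus in Saccharomyces cerevisiae. The pooled strains went through a 24-hour competition in YPD at 37°C in six parallel replicates, with amplicons from start and end populations read by 100-nucleotide paired-end sequencing. Darwinian fitness relative to wild type followed from the change in each genotype's frequency. Genotypes needed ≥ 100 starting reads, and estimates < 0.5 were set to 0.5.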

Going from GUUCCGUUGGUGUAGUGGUAACGCGUCUCCCUCCUAAGGAGAAGGCUGCGGGUUCGAGUCCCGUACGGAACG [C11U A15G A45G] to GUUCCGUUGGUGUAUUGGUAACGCGUCUCCCUCCUAAGGAGAAGACUGCGGGUUCGAGUCCCGUUCGGAACG [C11U A15U A65U], the yeast fitness falls from 0.599 to at most 0.5.

Compared with GUUCCGUUGGUGUACUGGUAACGCGUCUCCCUCCUAAGGAGAAAACUGCGGGUUCGAGUCCCGUUCGGAACG [C11U A15C G44A A65U], GUUCCGUUGGUGUAAUGGUGACGCGUCUCCCUCCUAAGGAGAAGACUGCGGGUUCGAGUCCCGUACGGAACG [C11U A20G] is higher in yeast fitness: at most 0.5 for the first, 0.957 for the second.

First: GUUCCGUUGGUGUAAUGGUCACGCGUCUCCCUCCUAAGGAGAAGACUGCGGGUUCGAGUCCCGUACGGAACG [C11U A20C]
Second: GUUCCGUUGGUGUAGUGGUAACGCGUCUCCCUCCUAAGGAGAAGACUCCGGGUUCGAGUCCCGUACGGAACG [C11U A15G G48C]
The yeast fitness of the first is higher: 0.777 for the first, 0.511 for the second.

First: GUUCCGUUGGUGUUAUGGUAACGCGUUUCCCUCCUUAGGAGAGGAUUGCGGGUUCGAGUCCCGUACGGAACG [C11U A14U C27U A36U A43G C46U]
Second: GUUCCGUUGGUGUGAUGGUAACGCGUCUCCAUCCUAAGGAGAAGACUGCGGGUUUGAGUCCCGUACGAAACG [C11U A14G C31A C55U G68A]
The yeast fitness of the first is higher: 0.632 for the first, at most 0.5 for the second.

Going from GUUCCGUUGGUGUUAUGGUAACGGGUCUCCCUCCUAAGGAGAAGACUGCGGGUUUGAGUCCCGUACGGAACG [C11U A14U C24G C55U] to GUUCCGUUGGUGUAGUGGUAACGCGUCUCCCUCCUAAGGAGAAGACUGCGGGUUCGAGUCCCGUGCGGAACG [C11U A15G A65G], the yeast fitness rises from at most 0.5 to 0.766.

First: GUUCCGUUGGUGUAGUGGUAACGCGUCUCCCUCCUUAGGAGAUGAGUGCGGGUUCGAGUCCAGUACGGAACG [C11U A15G A36U A43U C46G C62A]
Second: GUUCCGUUGGUGUGAUGGUAACGCGUCUCCCUCCCAAGGAGAAGACUGCGGGUUCGAGUCCCGUACGGAUCG [C11U A14G U35C A70U]
The yeast fitness of the first is higher: 0.635 for the first, at most 0.5 for the second.

First: GUUCCGUUGGUGUACUGGUAACGCGUCUUCCUCCUAGGGAGAAGACUGCGGGUUCGAGUCCCAUACGGAACG [C11U A15C C29U A37G G63A]
Second: GUUCCGUUGGUGUAUUGGUAACGCGUUUCCCUCCUAAGGAGAAGACUGCGGGUUCGAGUGCCGUACGGAACG [C11U A15U C27U C60G]
The yeast fitness of the first is lower: at most 0.5 for the first, 0.563 for the second.

First: GUUCCGUUGGUGUGAUGGUAACGCGUCUCCCUCCUAAGGAGAAGACUGAGGGUUCGAGUCCCGUACGGAACG [C11U A14G C49A]
Second: GUUCCGUUGGUGUUAUGAUAACGCGUCUCCCUCCUAAGGAACAGACUGCCGGUUCGAGUCCCGUACGGAGCG [C11U A14U G18A G41A A42C G50C A70G]
The yeast fitness of the first is lower: at most 0.5 for the first, 0.552 for the second.

Going from GUUCCGUUGGUGUCAGGGUAACGCGUCUACCUCCUAAGGAGAAGACUGCGGGUUCGAGUCCCGUACGCAACG [C11U A14C U16G C29A G68C] to GUUCCGUUGGUGUAGUGGUAACGCGUGUCCCUCCUAAGGAGAAGACUGCGGGUUCGAGUUCGGUAGGGAACG [C11U A15G C27G C60U C62G C66G], the yeast fitness falls from 0.585 to at most 0.5.

GUUCCGUUGGUGUACUGGUAACGCGUCUCCCUCCUAAGGAGAAGACUGCGGGUUCGAGUCCCGUCCGGAUCG [C11U A15C A65C A70U] and GUUCCGUUGGUGUUAUGGUAACGCGUUUCCCUCCUUAGGAGAGGAUUGCGGGUUCGAGUCCCGUUCGGAACG [C11U A14U C27U A36U A43G C46U A65U] cannot be ordered by yeast fitness: at most 0.5 for the first, at most 0.5 for the second.

GUUCCGUUGGUGUAUUGGUAACGCGUCUCCCUCCUAAGGAGAAGACUGCGGGUUCGGGUCCCGUACGGCACG [C11U A15U A57G A69C] and GUUCCGUUGGUGUAUUGGUAACGCGUCUCCCUCCUAAGGAGAAGACUGCGGGUUCGAGUUCCGUACCGAACG [C11U A15U C60U G67C] cannot be ordered by yeast fitness: at most 0.5 for the first, at most 0.5 for the second.

GUUCCGUUGGUGUACUGGUAGCGGGUCACCCUCCUAAGGAGAAGACUGCGGGUUCGAGUCCCGUACGGAACG [C11U A15C A21G C24G U28A] and GUUCCGUUGGUGUCAUAGUAACACGUCUGCCUCCUAAGGAGCAGACUGCGGGUUCAAGUCCUGUACGGAACG [C11U A14C G17A G23A C29G A42C G56A C62U] cannot be ordered by yeast fitness: at most 0.5 for the first, at most 0.5 for the second.

GUUCCGUUGGUGUUAUGAUAACGCGUCUCCUUCCUAAGGAGAAGAGAGCGGGUUCGAGUCCCGUCCGGAACG [C11U A14U G18A C31U C46G U47A A65C] and GUUCCGUUGGUGUAGUGGUAACGCGGCCCCCUACUAAGGAGAAGACUGCGGGUUGGAGUCCCGUACGGAACG [C11U A15G U26G U28C C33A C55G] cannot be ordered by yeast fitness: at most 0.5 for the first, at most 0.5 for the second.

Compared with GUUCCGUUGGUGUGAUGGUAACGCGUCUUCCUCCUAAGAAGAAGACUGCGGGUUCGAGUCCCGUACGGAACG [C11U A14G C29U G39A], GUUCCGUUGGUGUAGUGGUAACGCGUCUCCCUCCUAAGGAGAAGACUGCGGGUUCGACUCCCGUACGGAACG [C11U A15G G58C] is higher in yeast fitness: at most 0.5 for the first, 0.725 for the second.

Going from GUUCCGUUGGUGUAGUGGUAACGCGUCUCCCUCCUAAGGAGAAGAAUGCGGGUUCGAGUCCGGUACGAAACG [C11U A15G C46A C62G G68A] to GUUCCGUUGGUGUCAUGGUAACGCGUCUGGCUCCUUAGGUGAAGACUGCGGGUUCGAGUCCCGUACGGAACG [C11U A14C C29G C30G A36U A40U], the yeast fitness rises from at most 0.5 to 0.591.

GUUCCGUUGGUGUGAUGGUAACGCGUCUCCAUCCUAAGGAGGAGACUGCGGGUUCGAGUCCCGUACGGAACG [C11U A14G C31A A42G] and GUUCCGUUGGUGUGAUGGUAACGGGUUUCCCUCCUGAGGAACAGACUGCGGGUUCGAGUCCCGUACGGAACG [C11U A14G C24G C27U A36G G41A A42C] cannot be ordered by yeast fitness: at most 0.5 for the first, at most 0.5 for the second.

Compared with GUUCCGUUGGUGUUAUGGUAACGCGUCUCCCUCUUAAGGAGAAGACUGCGGGUUCGAGUCCCGUACGGAACG [C11U A14U C34U], GUUCCGUUGGUGUACUGGUAACGCGUCUCCCUCCUAAGGUGAAGACUGCGGGUUCGAGUCCCGUACGGAACG [C11U A15C A40U] is higher in yeast fitness: at most 0.5 for the first, 0.543 for the second.

First: GUUCCGUUGGUGUAGUGGUAACGCGUCUCCCUCCUAAGGAGAAGAAUGCGGGUUCGGGUCCCGUACGGAACG [C11U A15G C46A A57G]
Second: GUUCCGUUGGUGUUAUGGUAACGCGUCUCCCUCUUAAGGAGAAGACUGCGGGUUCGGGUCCCGUACGGAACG [C11U A14U C34U A57G]
The yeast fitness of the first is higher: 0.629 for the first, at most 0.5 for the second.

Compared with GUUCCGUUGGUGUAGUGGUAACGCGUCUGCCUCCUAAGGAGAAGACUACGGGUUCGAGUCCUGUAUGGAACG [C11U A15G C29G G48A C62U C66U], GUUCCGUUGGUGUCAUGGUAACGCGUCUUGCUCCUAAGGGGAAGACUGAGGGUUCGAGUCCCGUACGGAACG [C11U A14C C29U C30G A40G C49A] is lower in yeast fitness: 0.535 for the first, at most 0.5 for the second.
